# Screening data deposited in PubChem by several laboratories.
# PfGluPho inh: PfG6PD (Plasmodium falciparum) enzyme inhibition; PfGluPho enzyme, NADPH resazurin-diaphorase fluorescence; inhibition, % at 20 µM; 350,000 tested, 0.78% active; AID 504690;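 active = inhibition reaching at least a set limit at 20 µM in the primary screen, cut at about 59% in these data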;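 note: 0% = DMSO wells with substrate and 100% = DMSO wells lacking glucose-6-phosphate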
# ABHD5 PLIN5 PPI: ABHD5-PLIN5 protein interaction inhibition. Q00G26+Q8WTS1. Split G. princeps luciferase complementation, luminescence, 4 h. inhibition, % at 4 µM. 360,000 tested, 0.78% active. AID 602281;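 active = inhibition above the mean inhibition across every tested compound plus 3 SD, cut at about 22% in these data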;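 note: 0% = DMSO only wells and the 100% control is not disclosed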
# Beta2AR agonist: agonists of human beta-2 adrenergic receptor inducing internalization; P07550; Am2.2-beta2AR cells, FAP receptor internalization, flow cytometry; response, % (test concentration not listed); 340,000 tested, 0.43% active;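 active = response above a set limit, near 3 SD of response in nonfluorescent compounds, cut at about 42% in these data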
# Target sequence (P07550 whole entry, looked up): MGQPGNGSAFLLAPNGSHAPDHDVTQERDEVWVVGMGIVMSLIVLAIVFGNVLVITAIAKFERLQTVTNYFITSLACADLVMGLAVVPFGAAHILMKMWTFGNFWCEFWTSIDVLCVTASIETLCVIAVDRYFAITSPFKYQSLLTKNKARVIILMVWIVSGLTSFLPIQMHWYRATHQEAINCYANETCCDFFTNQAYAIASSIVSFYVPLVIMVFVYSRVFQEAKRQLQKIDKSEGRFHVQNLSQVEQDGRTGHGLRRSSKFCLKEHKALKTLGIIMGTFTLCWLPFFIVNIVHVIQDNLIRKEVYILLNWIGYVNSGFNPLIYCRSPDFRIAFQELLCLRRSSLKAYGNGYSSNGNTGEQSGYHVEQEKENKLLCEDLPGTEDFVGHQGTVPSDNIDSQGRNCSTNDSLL
# MC4R ag barr: activates human MC4R beta-arrestin recruitment; AID 540308; U2OS MC4R beta-arrestin complementation, luminescence; percent of melanotan II response, DMSO zero; activation, % at 8.9 µM; 360,000 tested, 0.98% active;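 active = activation above a per-plate cutoff, the mean activation of sample wells on that plate plus 3 SD, cut at about 8% in these data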
# Target sequence (P32245 whole entry, looked up): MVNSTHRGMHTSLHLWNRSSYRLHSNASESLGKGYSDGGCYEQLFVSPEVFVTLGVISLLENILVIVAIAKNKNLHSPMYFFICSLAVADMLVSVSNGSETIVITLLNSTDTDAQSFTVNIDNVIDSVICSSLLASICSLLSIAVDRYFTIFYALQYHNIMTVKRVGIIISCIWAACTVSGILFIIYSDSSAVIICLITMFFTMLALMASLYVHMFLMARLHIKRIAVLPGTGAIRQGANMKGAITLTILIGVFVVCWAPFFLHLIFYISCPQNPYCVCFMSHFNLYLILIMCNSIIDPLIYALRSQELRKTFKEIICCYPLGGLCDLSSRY
# MC4R antagonist: blocks human MC4R cAMP signaling; AID 540295; P32245; inhibition, % at 6.5 µM; 360,000 tested, 0.48% active; MC4R-expressing cells, MTII-stimulated cAMP, LANCE TR-FRET;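 active = inhibition above its plate's cutoff, the mean of tested wells on that plate plus 3 SD, cut at about 29% in these data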;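 note: 0% = Melanotan II alone and 100% = Melanotan II plus saturating MCL0020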
#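 Material: U2OS-MC4R stable cell line | Reagent: Melanotan II challenge after compound preincubation | Doses: One concentration, 6.5 µM nominal | Incubation: 30-min compound preincubation, 1-h Melanotan II challenge, 1-h detection, room temperature | Signal: TR-FRET cAMP assay | Replicates: One well per compound, no replicates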
# PfGluPho conf: PfG6PD inhibition, single-dose confirmed; shares compounds with PfGluPho inh; recombinant PfGluPho, NADPH-diaphorase-resazurin fluorescence; inhibition, % at 20 µM; 2,400 tested, 34% active;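 active = inhibition of at least 50% at 20 µM in any single replicate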;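 note: 0% = DMSO with substrate and 100% = DMSO lacking glucose-6-phosphate substrate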
# Diaph ctr 10uM: diaphorase inhibition or oxidation at 10 uM NADPH | AID 504862 | shares compounds with PfGluPho inh | inhibition, % at 20 µM | 820 tested, 39% active | diaphorase-coupled resazurin reduction, fluorescence, NADPH 10 uM;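 active = average inhibition reaching 50% or more with the compound at 20 µM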;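 note: resorufin red fluorescence formed as diaphorase reduces resazurin using NADPH; 0% = DMSO with enzyme and 100% = DMSO without enzyme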
# Diaphorase 30uM: inhibits diaphorase or oxidizes, flagging false PfG6PD hits; shares compounds with PfGluPho inh; Diaphorase/resazurin coupled assay, resorufin fluorescence, 30 uM NADPH; inhibition, % at 20 µM; 820 tested, 29% active;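 active = inhibition averaging 50% or more, tested at 20 µM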;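 note: 0% = DMSO with enzyme and 100% = DMSO wells lacking diaphorase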
# Active calls of the source: *; . = no result given. Most compounds without a hit are left out; they make up all but 3% or so of the library.
SMILES,PfGluPho inh,ABHD5 PLIN5 PPI,Beta2AR agonist,MC4R ag barr,MC4R antagonist,PfGluPho conf,others
Nc1ccc(S(N)(=O)=O)cc1N,60.4*,1.5,3.0,-0.7,-2.2,4.2,
O=C(/C=C/c1ccco1)NC(=S)Nc1cccc(C(=O)O)c1,8.5,8.4,-4.9,-1.3,5.9,.,
Oc1c(N=Nc2ccccc2)sc2ccccc12,60.2*,6.0,7.6,-2.6,-7.3,13.0,
CC(=O)OCC1(C)CN(c2ccccc2)NC1=O (centres undefined),97.4*,-14.0,-1.8,-0.7,1.0,89.9*,Diaph ctr 10uM=-1.2;Diaphorase 30uM=-10.8
O=[N+]([O-])c1ccc2nc(-c3ccc(Cl)cc3)n(OCc3ccccc3)c2c1,121.6*,-6.2,0.3,3.4,6.1,-1.1,
CCOC(=O)C1=C(C)N=C2c3ccccc3C(=O)C2C1c1ccc(Cl)cc1 (centres undefined),11.5,2.8,7.2,-1.8,2.6,.,
Cc1cc(NCCCCCCCNc2cc(C)nc3cc([N+](=O)[O-])ccc23)c2ccc([N+](=O)[O-])cc2n1,77.8*,-7.7,16.2,-1.5,6.0,11.8,
CC(CNc1ccccc1O)C(=O)O (centres undefined),93.6*,1.9,5.7,-0.8,18.5,70.1*,Diaph ctr 10uM=-4.1;Diaphorase 30uM=1.0
Cc1cc(C)nc(NC(N)=NCCc2ccccc2)n1,78.8*,3.5,12.6,-0.5,-14.5,51.5*,Diaph ctr 10uM=49.1;Diaphorase 30uM=48.4
Cn1ncc(Cl)c1C(=O)N/N=C/c1cccc(OC2CSC2)c1,109.2*,7.8,-24.7,0.3,-6.9,84.7*,Diaph ctr 10uM=75.5*;Diaphorase 30uM=64.2*
O=C(/C=C/c1c(Cl)cccc1Cl)NCCCn1ccnc1,-12.7,0.0,-10.7,-0.6,0.6,.,
CC1CN(c2ccccc2)NC1=O (centres undefined),105.8*,-14.7,3.3,-1.4,17.6,107.0*,Diaph ctr 10uM=13.1;Diaphorase 30uM=15.1
COCC(C)n1c(C)cc(C(=O)COC(=O)C2=NN(c3ccccc3)C(=O)CC2)c1C (centres undefined),.,-5.7,-1.9,-1.6,-2.7,.,
CC1(OC(=O)C2CCCC2)C(=O)C=C2C=C(c3ccsc3)N(CCc3ccccn3)C=C2C1=O (centres undefined),69.5*,-10.4,-3.4,-1.9,1.0,39.5,
CCc1ccc(S(=O)(=O)/N=C2\C=C(Nc3ccc(C(=O)O)cc3)C(=O)c3ccccc32)cc1,64.8*,-5.4,4.2,-0.4,2.9,30.7,
COC(=O)c1sc(NC(=O)c2cc(-c3ccccc3)nc3ccccc23)c(C#N)c1C,64.7*,-16.3,22.7,5.8,-9.3,43.0,
CCc1ccc(OCC(=O)NC(=S)Nc2ccc(S(=O)(=O)NC3CCCCC3)cc2)cc1,-15.2,-0.1,-4.2,8.3*,-8.6,.,
Oc1ccc(Br)cc1CNc1cccc2cccnc12,72.0*,-13.1,19.3,1.2,-8.9,14.9,
COc1ccc(OC)c(C2=Nn3c(nnc3-c3cc(OC)c(OC)c(OC)c3)SC2)c1,97.8*,7.0,21.1,-0.1,-40.7,88.8*,Diaph ctr 10uM=81.5*;Diaphorase 30uM=69.8*
COc1cc(/C=C/C(=O)OCC(=O)N2CCCc3ccccc32)ccc1O,7.8,4.6,4.2,-0.9,3.4,.,
Cc1ccccc1C(=O)c1cccn1CC(=O)NCCCN1CCCCC1,-5.9,-0.7,-1.2,0.3,6.4,.,
Cc1cc(=O)oc2cc(OCC(=O)N3CCOCC3)ccc12,67.7*,-10.5,1.7,0.6,14.2,28.0,
Nc1[nH]c(=O)[nH]c(=O)c1N=Cc1ccccc1,131.1*,-25.6,-10.6,0.1,-0.9,97.6*,Diaph ctr 10uM=15.6;Diaphorase 30uM=2.7
COc1ccccc1C1CCN(C(=O)c2cccs2)CC1,-5.0,4.1,7.2,0.0,-4.4,.,
O=S(=O)(c1cccs1)N1CN(Cc2ccco2)c2nc3ccccc3nc21,92.7*,4.4,-2.9,0.2,-2.3,43.6,
SMILES,PfGluPho inh,ABHD5 PLIN5 PPI,Beta2AR agonist,MC4R ag barr,MC4R antagonist,PfGluPho conf,others
COc1ccccc1C(=O)Nc1ccnn1C1CCN(Cc2cnn(C)c2C)CC1,-7.8,-1.0,-3.5,-2.6,10.8,.,
COC(=O)[C@]12CCCCC=C1N(Cc1ccc(Cl)cc1Cl)C(=O)[C@H](CC(=O)NCc1cccs1)C2,.,-16.1,.,.,.,.,
Cc1cc(C)n(-c2ccc(C(=O)OCC(=O)Nc3ccccc3F)cc2)n1,-10.0,3.0,-4.1,-5.7,9.3,.,
Cc1noc(C)c1COc1ccccc1C(=O)NC1CCC(C)CC1 (centres undefined),0.7,9.1,0.9,2.8,-1.4,.,
CN(c1ccccc1C(=O)Nc1ccccc1-c1ccccc1)S(C)(=O)=O,-8.4,-2.2,-3.0,0.5,3.0,.,
CN1CCN(C2=C(Cl)C(=O)c3ccccc3C2=O)CC1,106.9*,-40.1,27.6,-2.5,-5.6,74.7*,Diaph ctr 10uM=73.7*;Diaphorase 30uM=77.0*
Cc1ccc(OCCC(=O)N(CC(=O)Nc2ccccc2C(F)(F)F)Cc2ccco2)cc1,16.5,-5.8,-3.2,-2.3,12.0,.,
CSc1ccc(CN(C)CC(=O)NC(=O)NCCC2=CCCCC2)cc1,0.1,-2.9,-8.3,0.9,6.1,.,
CN(CC(=O)Nc1ccccc1Br)C(=O)c1ccc(-c2ccc(Cl)cc2)o1,14.3,21.1,0.2,0.3,6.6,.,
c1ccc(OCc2nnc3sc(-c4cccs4)nn23)cc1,85.8*,-0.7,-15.8,-0.3,-5.1,33.9,
CCN(CC(=O)NCc1cccs1)C(=O)c1cccc(S(=O)(=O)N(CC)c2ccccc2)c1,-4.1,13.1,3.7,0.1,-0.1,.,
O=S(=O)(NCCCCNS(=O)(=O)c1c(F)cccc1F)c1ccc2c(c1)OCCO2,-3.2,2.3,2.3,-0.6,6.9,.,
O=C(Cn1cc(COc2ccccc2[N+](=O)[O-])nn1)c1ccc(O)cc1,-10.9,7.8,8.5,-1.6,15.0,.,
Clc1ccc(N=c2ssnc2Cl)nc1,86.6*,-13.6,13.7,-2.1,4.9,51.8*,Diaph ctr 10uM=-22.4;Diaphorase 30uM=-17.6
CCC(=O)N1CCN(c2nc(CC)nc3sc4c(c23)CCCC4)CC1,-12.8,-3.1,-4.9,0.5,18.3,.,
COc1ccc(-c2cnc3c(NC=O)cc(-c4ccc(C(=O)N5CCOCC5)cc4)cn23)cc1OC,.,-3.3,.,6.0,-15.0,.,
O=C(c1ccc(CS(=O)Cc2cccc(Cl)c2)o1)N1CCN(C2CCCCC2)CC1 (centres undefined),0.7,-3.9,-0.2,0.3,-2.3,.,
O=C(CCCC(=O)Nc1ccc(Br)cc1)N/N=C/c1ccccc1,60.5*,1.3,1.0,1.0,23.7,41.8,
COc1ccccc1C=NN=C(NN=Cc1ccccc1OC)NN=Cc1ccccc1OC,76.6*,-49.5,18.6,-2.5,10.8,29.3,
